Experimental data: ChEMBL document CHEMBL3864121, “Development of ebsulfur analogues as potent antibacterials against methicillin-resistant Staphylococcus aureus” (Bioorg Med Chem, 2016)
Values after ≈ are worked out from the molar mass of the structure shown.

Columns and labels:
Format in all cases: functional
Staphylococcus aureus [1] = experiment: Antibacterial activity against methicillin-resistant Staphylococcus aureus 2 measured after overnight incubation by broth double-dilution method
How it was run: (§1)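 MIC by broth double-dilution in liquid Mueller-Hinton medium. Values are reported in µg/mL.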

Enterococcus = experiment: Antibacterial activity against Vancomycin-resistant Enterococcus measured after overnight incubation by broth double-dilution method; how it was run: as §1
Staphylococcus aureus [2] = experiment: Antibacterial activity against methicillin-resistant Staphylococcus aureus C7 measured after overnight incubation by broth double-dilution method; how it was run: as §1
Staphylococcus aureus [3] = experiment: Antibacterial activity against methicillin-resistant Staphylococcus aureus NRS51 measured after overnight incubation by broth double-dilution method; how it was run: as §1
[4] = system: Staphylococcus epidermidis; experiment: Antibacterial activity against Staphylococcus epidermidis ATCC 35984 measured after overnight incubation by broth double-dilution method; settings: RP62A
How it was run: (§2)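 MIC by broth double-dilution in Mueller-Hinton medium. Re-testing at the time-kill inoculum used 1×10^6 CFU/mL.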

Staphylococcus aureus [5] = experiment: Antibacterial activity against methicillin-resistant Staphylococcus aureus C1 measured after overnight incubation by broth double-dilution method; how it was run: as §1
Staphylococcus aureus [6] = experiment: Antibacterial activity against methicillin-resistant Staphylococcus aureus C19 measured after overnight incubation by broth double-dilution method; how it was run: as §1
Staphylococcus aureus [7] = experiment: Antibacterial activity against methicillin-resistant Staphylococcus aureus G14 measured after overnight incubation by broth double-dilution method; how it was run: as §1
Staphylococcus aureus [8] = experiment: Antibacterial activity against methicillin-sensitive Staphylococcus aureus ATCC 25923 measured after overnight incubation by broth double-dilution method; how it was run: as §1
Staphylococcus aureus [9] = experiment: Antibacterial activity against methicillin-resistant Staphylococcus aureus S24 measured after overnight incubation by broth double-dilution method; how it was run: as §1
Staphylococcus aureus [10] = experiment: Antibacterial activity against methicillin-resistant Staphylococcus aureus 1 measured after overnight incubation by broth double-dilution method; how it was run: as §1
Listeria monocytogenes = experiment: Antibacterial activity against Listeria monocytogenes ATCC 19115 measured after overnight incubation by broth double-dilution method; how it was run: as §2
Staphylococcus aureus [11] = experiment: Antibacterial activity against methicillin-resistant Staphylococcus aureus NRS77 measured after overnight incubation by broth double-dilution method; how it was run: as §1
Staphylococcus aureus [12] = experiment: Antibacterial activity against methicillin-resistant Staphylococcus aureus USA300 measured after overnight incubation by broth double-dilution method; how it was run: as §1
Enterococcus faecium = experiment: Antibacterial activity against Enterococcus faecium BM4105-RF measured after overnight incubation by broth double-dilution method; how it was run: as §1
[13] = system: Mycolicibacterium smegmatis; experiment: Antibacterial activity against Mycobacterium smegmatis MC2-155 measured after overnight incubation by broth double-dilution method; settings: str. MC2 155; how it was run: as §1
Staphylococcus aureus [14] = experiment: Antibacterial activity against methicillin-resistant Staphylococcus aureus S17 measured after overnight incubation by broth double-dilution method; how it was run: as §1
Staphylococcus aureus [15] = experiment: Antibacterial activity against methicillin-resistant Staphylococcus aureus USA200 measured after overnight incubation by broth double-dilution method; how it was run: as §1
Enterococcus faecalis [16] = experiment: Antibacterial activity against Enterococcus faecalis ATCC 49533 measured after overnight incubation by broth double-dilution method; how it was run: as §2
Staphylococcus aureus [17] = experiment: Antibacterial activity against methicillin-resistant Staphylococcus aureus USA100 measured after overnight incubation by broth double-dilution method; how it was run: as §1
Staphylococcus aureus [18] = experiment: Antibacterial activity against methicillin-resistant Staphylococcus aureus G12 measured after overnight incubation by broth double-dilution method; how it was run: as §1
Staphylococcus aureus [19] = experiment: Antibacterial activity against methicillin-resistant Staphylococcus aureus G1 measured after overnight incubation by broth double-dilution method; how it was run: as §1
Staphylococcus aureus [20] = experiment: Antibacterial activity against methicillin-resistant Staphylococcus aureus ATCC 33591 measured after overnight incubation by broth double-dilution method; how it was run: as §1
Staphylococcus aureus [21] = experiment: Antibacterial activity against methicillin-resistant Staphylococcus aureus S14 measured after overnight incubation by broth double-dilution method; how it was run: as §1
Staphylococcus aureus [22] = experiment: Antibacterial activity against methicillin-resistant Staphylococcus aureus C2 measured after overnight incubation by broth double-dilution method; how it was run: as §1
Staphylococcus aureus [23] = experiment: Antibacterial activity against methicillin-resistant Staphylococcus aureus S22 measured after overnight incubation by broth double-dilution method; how it was run: as §1
Staphylococcus aureus [24] = experiment: Antibacterial activity against methicillin-sensitive Staphylococcus aureus ATCC 29213 measured after overnight incubation by broth double-dilution method; how it was run: as §1
Staphylococcus aureus [25] = experiment: Antibacterial activity against methicillin-resistant Staphylococcus aureus USA600 measured after overnight incubation by broth double-dilution method; how it was run: as §1
Staphylococcus aureus [26] = experiment: Antibacterial activity against methicillin-resistant Staphylococcus aureus G6 measured after overnight incubation by broth double-dilution method; how it was run: as §1
Staphylococcus aureus [27] = experiment: Antibacterial activity against methicillin-resistant Staphylococcus aureus NRS4 measured after overnight incubation by broth double-dilution method; how it was run: as §1
Staphylococcus aureus [28] = experiment: Antibacterial activity against methicillin-resistant Staphylococcus aureus BRS3 measured after overnight incubation by broth double-dilution method; how it was run: as §1
Staphylococcus aureus [29] = experiment: Antibacterial activity against methicillin-resistant Staphylococcus aureus C14 measured after overnight incubation by broth double-dilution method; how it was run: as §1
Staphylococcus aureus [30] = experiment: Antibacterial activity against methicillin-resistant Staphylococcus aureus C16 measured after overnight incubation by broth double-dilution method; how it was run: as §1
Staphylococcus aureus [31] = experiment: Antibacterial activity against methicillin-sensitive Staphylococcus aureus ATCC 6538 measured after overnight incubation by broth double-dilution method; how it was run: as §1
Enterococcus faecalis [32] = experiment: Antibacterial activity against Enterococcus faecalis ATCC 29212 measured after overnight incubation by broth double-dilution method; how it was run: as §2

| SMILES | MIC (Staphylococcus aureus [1]) [µg/mL] | MIC (Enterococcus) [µg/mL] | MIC (Staphylococcus aureus [2]) [µg/mL] | MIC [4] [µg/mL] | MIC (Staphylococcus aureus [7]) [µg/mL] | MIC (Staphylococcus aureus [8]) [µg/mL] | MIC (Staphylococcus aureus [9]) [µg/mL] | MIC (Listeria monocytogenes) [µg/mL] | MIC (Staphylococcus aureus [11]) [µg/mL] | MIC (Staphylococcus aureus [12]) [µg/mL] | MIC (Enterococcus faecium) [µg/mL] | MIC [13] [µg/mL] | MIC (Staphylococcus aureus [14]) [µg/mL] | MIC (Staphylococcus aureus [15]) [µg/mL] | MIC (Enterococcus faecalis [16]) [µg/mL] | MIC (Staphylococcus aureus [17]) [µg/mL] | MIC (Staphylococcus aureus [18]) [µg/mL] | MIC (Staphylococcus aureus [20]) [µg/mL] | MIC (Staphylococcus aureus [21]) [µg/mL] | MIC (Staphylococcus aureus [23]) [µg/mL] | also measured |
| --- | --- | --- | --- | --- | --- | --- | --- | --- | --- | --- | --- | --- | --- | --- | --- | --- | --- | --- | --- | --- | --- |
| C#Cc1ccc(-n2sc3ccccc3c2=O)cc1 | 2 (≈ 7.96 µM) | 2 (≈ 7.96 µM) | 2 (≈ 7.96 µM) | 2 (≈ 7.96 µM) | 3.9 (≈ 15.5 µM) | 3.9 (≈ 15.5 µM) | 2 (≈ 7.96 µM) | 3.9 (≈ 15.5 µM) | 3.9 (≈ 15.5 µM) | 3.9 (≈ 15.5 µM) | 7.8 (≈ 31 µM) | 3.9 (≈ 15.5 µM) | 3.9 (≈ 15.5 µM) | 3.9 (≈ 15.5 µM) | < 125 | 2 (≈ 7.96 µM) | 3.9 (≈ 15.5 µM) | 1 (≈ 3.98 µM) | 0.5 (≈ 1.99 µM) | 2 (≈ 7.96 µM) | MIC (Staphylococcus aureus [3]): 3.9 µg/mL (≈ 15.5 µM); MIC (Staphylococcus aureus [5]): 2 µg/mL (≈ 7.96 µM); MIC (Staphylococcus aureus [6]): 2 µg/mL (≈ 7.96 µM); MIC (Staphylococcus aureus [10]): 3.9 µg/mL (≈ 15.5 µM); MIC (Staphylococcus aureus [19]): 2 µg/mL (≈ 7.96 µM); MIC (Staphylococcus aureus [22]): 2 µg/mL (≈ 7.96 µM); MIC (Staphylococcus aureus [24]): 1 µg/mL (≈ 3.98 µM) |
| O=c1c2ccccc2sn1C1CCCCCC1 | 3.9 (≈ 15.8 µM) | 2 (≈ 8.09 µM) | 3.9 (≈ 15.8 µM) | 2 (≈ 8.09 µM) | 3.9 (≈ 15.8 µM) | 3.9 (≈ 15.8 µM) | 3.9 (≈ 15.8 µM) | 3.9 (≈ 15.8 µM) | 2 (≈ 8.09 µM) | 15.6 (≈ 63.1 µM) | 7.8 (≈ 31.5 µM) | 7.8 (≈ 31.5 µM) | 1 (≈ 4.04 µM) | 7.8 (≈ 31.5 µM) | > 125 | 3.9 (≈ 15.8 µM) | 2 (≈ 8.09 µM) | 1 (≈ 4.04 µM) | 0.5 (≈ 2.02 µM) | 3.9 (≈ 15.8 µM) | MIC (Staphylococcus aureus [3]): 3.9 µg/mL (≈ 15.8 µM); MIC (Staphylococcus aureus [5]): 2 µg/mL (≈ 8.09 µM); MIC (Staphylococcus aureus [6]): 1 µg/mL (≈ 4.04 µM); MIC (Staphylococcus aureus [25]): 7.8 µg/mL (≈ 31.5 µM); MIC (Staphylococcus aureus [10]): 2 µg/mL (≈ 8.09 µM); MIC (Staphylococcus aureus [26]): 2 µg/mL (≈ 8.09 µM); MIC (Staphylococcus aureus [27]): 2 µg/mL (≈ 8.09 µM); MIC (Staphylococcus aureus [28]): 2 µg/mL (≈ 8.09 µM); MIC (Staphylococcus aureus [29]): 2 µg/mL (≈ 8.09 µM); MIC (Staphylococcus aureus [30]): 3.9 µg/mL (≈ 15.8 µM); MIC (Staphylococcus aureus [19]): 0.5 µg/mL (≈ 2.02 µM); MIC (Staphylococcus aureus [31]): 7.8 µg/mL (≈ 31.5 µM); MIC (Enterococcus faecalis [32]): > 125 µg/mL; MIC (Staphylococcus aureus [22]): 2 µg/mL (≈ 8.09 µM); MIC (Staphylococcus aureus [24]): 3.9 µg/mL (≈ 15.8 µM) |
| CC(C)(C)n1sc2ccccc2c1=O | 15.6 (≈ 75.3 µM) | 3.9 (≈ 18.8 µM) | 15.6 (≈ 75.3 µM) | 15.6 (≈ 75.3 µM) | 15.6 (≈ 75.3 µM) | 15.6 (≈ 75.3 µM) | 15.6 (≈ 75.3 µM) | 3.9 (≈ 18.8 µM) | 15.6 (≈ 75.3 µM) | 15.6 (≈ 75.3 µM) | 7.8 (≈ 37.6 µM) | 3.9 (≈ 18.8 µM) | 15.6 (≈ 75.3 µM) | 15.6 (≈ 75.3 µM) | 125 (≈ 603 µM) | 15.6 (≈ 75.3 µM) | 15.6 (≈ 75.3 µM) | 3.9 (≈ 18.8 µM) | 2 (≈ 9.65 µM) | 15.6 (≈ 75.3 µM) | MIC (Staphylococcus aureus [25]): 15.6 µg/mL (≈ 75.3 µM); MIC (Staphylococcus aureus [26]): 15.6 µg/mL (≈ 75.3 µM); MIC (Staphylococcus aureus [27]): 15.6 µg/mL (≈ 75.3 µM); MIC (Staphylococcus aureus [28]): 15.6 µg/mL (≈ 75.3 µM); MIC (Staphylococcus aureus [29]): 15.6 µg/mL (≈ 75.3 µM); MIC (Staphylococcus aureus [30]): 15.6 µg/mL (≈ 75.3 µM); MIC (Staphylococcus aureus [31]): 15.6 µg/mL (≈ 75.3 µM); MIC (Enterococcus faecalis [32]): 15.6 µg/mL (≈ 75.3 µM); MIC (Staphylococcus aureus [24]): 15.6 µg/mL (≈ 75.3 µM) |
